Assay results as given in ChEMBL document CHEMBL1123026, “Preparation and antiarthritic and analgesic activity of 4,5-diaryl-2-(substituted thio)-1H-imidazoles and their sulfoxides and sulfones” (1985).

Legend:
Format in all cases: functional
Mus musculus [1] = assay: Effective dose by mouse phenyl-p-benzoquinone writhing (PQW)assay after peroral administration; activity value ranges from (7.5-51.9); settings: po
How it was run: (§1)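 Fasted (17-21 h) female white mice, 5-20 per double-blind test, dosed orally with compound suspended in 1% methylcellulose. 0.20 mL aqueous 0.01% phenyl-p-benzoquinone given i.p. 6 min before a 10-min observation for stretching/writhing. ED50 (dose protecting 50% of mice) calculated by the moving-average method.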

Rattus norvegicus [2] = assay: Effective dose determined against rat adjuvant arthritis after peroral administration; settings: po
How it was run: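 Male Lewis rats (130-150 g) given 0.1 mL Mycobacterium butyricum adjuvant (5 mg/mL in mineral oil) s.c. into the right hind paw; arthritis developed for 2 weeks. Groups of 10 matched for severity were dosed orally by gavage in PVA-acacia vehicle (10 mL/kg) for 7 days. Uninjected left paw volume was measured the day after the last dose. Percent decrease was calculated vs arthritic and nonarthritic controls. ED50 was read from a visually fitted semilog dose-response line.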

Mus musculus [3] = assay: Effective dose by mouse phenyl-p-benzoquinone writhing (PQW)assay after peroral administration; 30.9-197.0; settings: po
Rattus norvegicus [4] = assay: Decrease in paw volume was evaluated at dose 150 mg/kg
How it was run: (§2)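 Male Lewis rats (130-150 g) got 0.1 mL adjuvant (heat-killed Mycobacterium butyricum, 5 mg/mL in mineral oil) subplantar in the right hind paw and were left 2 weeks. Groups of 10 matched for severity were dosed orally by gavage (PVA-acacia vehicle, 10 mL/kg) for 7 days. Uninjected left hind paw volume was read the next day. % decrease = (arthritic control − treated)/(arthritic − nonarthritic control) × 100; Student's t-test.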

Mus musculus [5] = assay: Effective dose determined by mouse phenyl-p-benzoquinone writhing (PQW) assay after peroral administration; settings: po; how it was run: as §1
Mus musculus [6] = assay: Effective dose by mouse phenyl-p-benzoquinone writhing (PQW)assay after peroral administration; activity value ranges from (1.2-4.5); settings: po
Mus musculus [7] = assay: Effective dose by mouse phenyl-p-benzoquinone writhing (PQW)assay after peroral administration; activity value ranges from (10.9-40.0); settings: po; how it was run: as §1
Rattus norvegicus [8] = assay: Decrease in paw volume by the effect of compound at a dose of 30 mg/kg; how it was run: as §2
Mus musculus [9] = assay: Effective dose by mouse phenyl-p-benzoquinone writhing (PQW)assay after peroral administration; 6.8-17.7; settings: po
Mus musculus [10] = assay: Effective dose by mouse phenyl-p-benzoquinone writhing (PQW)assay after peroral administration; activity value ranges from (9.2 - 43.6); settings: po; how it was run: as §1
Mus musculus [11] = assay: Effective dose by mouse phenyl-p-benzoquinone writhing (PQW)assay after peroral administration; activity value ranges from (2.6-10.7); settings: po; how it was run: as §1
Mus musculus [12] = assay: Effective dose by mouse phenyl-p-benzoquinone writhing (PQW)assay after peroral administration; activity value ranges from (4.8 - 25.4); settings: po; how it was run: as §1
Mus musculus [13] = assay: Effective dose by mouse phenyl-p-benzoquinone writhing (PQW)assay after peroral administration; activity value ranges from (0.9-4.5); settings: po
Mus musculus [14] = assay: Effective dose by mouse phenyl-p-benzoquinone writhing (PQW)assay after peroral administration; activity value ranges from (8.4-80.4); settings: po; how it was run: as §1
Rattus norvegicus [15] = assay: Decrease in paw volume by the effect of compound at a dose of 25 mg/kg; how it was run: as §2
Rattus norvegicus [16] = assay: Decrease in paw volume was evaluated at dose 50 mg/kg; how it was run: as §2
Mus musculus [17] = assay: Effective dose by mouse phenyl-p-benzoquinone writhing (PQW)assay after peroral administration; activity value ranges from (4.6 - 21.7); settings: po; how it was run: as §1
Mus musculus [18] = assay: Effective dose by mouse phenyl-p-benzoquinone writhing (PQW)assay after peroral administration; activity value ranges from (28.6-55.9); settings: po; how it was run: as §1
Mus musculus [19] = assay: Effective dose by mouse phenyl-p-benzoquinone writhing (PQW)assay after peroral administration; 3.1-14.0; settings: po
Mus musculus [20] = assay: Effective dose by mouse phenyl-p-benzoquinone writhing (PQW)assay after peroral administration; 4.5-25.9; settings: po
Mus musculus [21] = assay: Effective dose by mouse phenyl-p-benzoquinone writhing (PQW)assay after peroral administration; activity value ranges from (15.9-183); settings: po; how it was run: as §1
Mus musculus [22] = assay: Effective dose by mouse phenyl-p-benzoquinone writhing (PQW)assay after peroral administration; activity value ranges from (0.66-2.55); settings: po
Mus musculus [23] = assay: Effective dose by mouse phenyl-p-benzoquinone writhing (PQW)assay after peroral administration; activity value ranges from (57.4 - 203.2); settings: po; how it was run: as §1
Mus musculus [24] = assay: Effective dose by mouse phenyl-p-benzoquinone writhing (PQW)assay after peroral administration; activity value ranges from (18.6-69.6); settings: po; how it was run: as §1
Mus musculus [25] = assay: Effective dose by mouse phenyl-p-benzoquinone writhing (PQW)assay after peroral administration; activity value ranges from (8.8-36.8); settings: po; how it was run: as §1
Mus musculus [26] = assay: Effective dose by mouse phenyl-p-benzoquinone writhing (PQW)assay after peroral administration; 0.23-0.53; settings: po
Mus musculus [27] = assay: Effective dose by mouse phenyl-p-benzoquinone writhing (PQW)assay after peroral administration; activity value ranges from (49.8-84.8); settings: po; how it was run: as §1
Mus musculus [28] = assay: Effective dose by mouse phenyl-p-benzoquinone writhing (PQW)assay after peroral administration; activity value ranges from (0.37-1.22); settings: po

Structure (SMILES): O=S(=O)(c1nc(-c2cccc(Cl)c2)c(-c2ccccc2)[nH]1)C(F)(F)C(F)F
- ED50 (Mus musculus [1]): 19.8 mg/kg
- ED50 (Rattus norvegicus [2]): 0.04 mg/kg

Structure (SMILES): COc1ccc(-c2[nH]c(SC(F)(F)F)nc2-c2ccc(F)cc2)cc1
- ED50 (Mus musculus [3]): 78 mg/kg

Structure (SMILES): FC(F)(F)CSc1nc(-c2ccccc2)c(-c2ccccc2)[nH]1
- Decrease (Rattus norvegicus [4]): 54%
- ED50 (Mus musculus [5]): > 130 mg/kg

Structure (SMILES): O=S(=O)(c1nc(-c2ccc(Cl)cc2)c(-c2ccc(Cl)cc2)[nH]1)C(F)F
- ED50 (Mus musculus [6]): 2.3 mg/kg

Structure (SMILES): O=S(=O)(c1nc(-c2cccc(Cl)c2)c(-c2cccc(Cl)c2)[nH]1)C(F)(F)C(F)F
- ED50 (Mus musculus [7]): 20.9 mg/kg

Structure (SMILES): COc1ccc(-c2nc([S+]([O-])C(C)C)[nH]c2-c2ccc(OC)cc2)cc1 (configuration not stated)
- ED50 (Mus musculus [5]): > 130 mg/kg
- Decrease (Rattus norvegicus [8]): 36%

Structure (SMILES): CCSc1nc(-c2ccc(OC)cc2)c(-c2ccc(OC)cc2)[nH]1
- ED50 (Mus musculus [9]): 11 mg/kg
- ED50 (Rattus norvegicus [2]): 5 mg/kg

Structure (SMILES): O=S(=O)(CC(F)(F)F)c1nc(-c2ccc(F)cc2)c(-c2ccc(F)cc2)[nH]1
- ED50 (Mus musculus [10]): 20 mg/kg

Structure (SMILES): [O-][S+](CC(F)(F)F)c1nc(-c2ccc(Cl)cc2)c(-c2ccc(Cl)cc2)[nH]1 (configuration not stated)
- ED50 (Mus musculus [11]): 5.3 mg/kg
- ED50 (Rattus norvegicus [2]): 2.3 mg/kg

Structure (SMILES): Cc1ccc(-c2nc(S(=O)(=O)C(F)(F)C(F)F)[nH]c2-c2ccc(C)cc2)cc1
- ED50 (Mus musculus [12]): 11 mg/kg

Structure (SMILES): O=S(=O)(c1nc(-c2cccc(F)c2)c(-c2ccccc2)[nH]1)C(F)(F)C(F)F
- ED50 (Mus musculus [13]): 2 mg/kg

Structure (SMILES): COc1ccc(-c2[nH]c(S(C)(=O)=O)nc2-c2ccccc2)cc1
- ED50 (Mus musculus [14]): 26 mg/kg
- Decrease (Rattus norvegicus [15]): 33%

Structure (SMILES): CSc1nc(-c2cccc(Cl)c2)c(-c2ccccc2)[nH]1
- Decrease (Rattus norvegicus [16]): 43%
- ED50 (Mus musculus [5]): > 130 mg/kg

Structure (SMILES): CCS(=O)(=O)c1nc(-c2ccc(OC)cc2)c(-c2ccc(OC)cc2)[nH]1
- ED50 (Mus musculus [17]): 10 mg/kg
- ED50 (Rattus norvegicus [2]): 6 mg/kg

Structure (SMILES): O=S(=O)(c1nc(-c2ccc(C(F)(F)F)cc2)c(-c2ccccc2)[nH]1)C(F)(F)C(F)F
- ED50 (Mus musculus [18]): 40 mg/kg

Structure (SMILES): O=S(=O)(c1nc(-c2ccccc2)c(-c2ccccc2)[nH]1)C(F)(F)C(F)Br (configuration not stated)
- ED50 (Mus musculus [19]): 6.6 mg/kg

Structure (SMILES): COc1ccc(-c2nc(S(=O)(=O)C(F)(F)C(Br)Br)[nH]c2-c2ccc(OC)cc2)cc1
- ED50 (Mus musculus [20]): 10.8 mg/kg
- ED50 (Rattus norvegicus [2]): > 9 mg/kg

Structure (SMILES): [O-][S+](CC(F)(F)F)c1nc(-c2ccccc2)c(-c2ccccc2)[nH]1 (configuration not stated)
- ED50 (Mus musculus [21]): 54 mg/kg
- ED50 (Rattus norvegicus [2]): 75 mg/kg

Structure (SMILES): [O-][S+](c1nc(-c2ccc(Cl)cc2)c(-c2ccc(Cl)cc2)[nH]1)C(F)F (configuration not stated)
- ED50 (Mus musculus [22]): 1.3 mg/kg

Structure (SMILES): CS(=O)(=O)c1nc(-c2ccccc2Cl)c(-c2ccccc2Cl)[nH]1
- ED50 (Mus musculus [23]): 108 mg/kg
- ED50 (Rattus norvegicus [2]): > 50 mg/kg

Structure (SMILES): CC[S+]([O-])c1nc(-c2ccc(OC)cc2)c(-c2ccc(OC)cc2)[nH]1 (configuration not stated)
- ED50 (Mus musculus [24]): 36 mg/kg

Structure (SMILES): O=S(=O)(c1nc(-c2ccc(F)cc2)c(-c2ccc(C(F)(F)F)cc2)[nH]1)C(F)(F)C(F)F
- ED50 (Mus musculus [25]): 18 mg/kg
- ED50 (Rattus norvegicus [2]): > 1 mg/kg

Structure (SMILES): COc1ccc2c(c1)c(CC(=O)O)c(C)n2C(=O)c1ccc(Cl)cc1 [INDOMETHACIN]
- ED50 (Mus musculus [26]): 0.35 mg/kg

Structure (SMILES): CCCCC1C(=O)N(c2ccccc2)N(c2ccccc2)C1=O [PHENYLBUTAZONE]
- ED50 (Mus musculus [27]): 65 mg/kg

Structure (SMILES): O=S(=O)(c1nc(-c2ccc(F)cc2)c(-c2ccc(F)cc2)[nH]1)C(F)(F)C(F)F [TIFLAMIZOLE]
- ED50 (Mus musculus [28]): 0.67 mg/kg
